# Experimental data published in PubChem BioAssay AID2152 (The Scripps Research Institute Molecular Screening Center, 2009).
# Hit rate of the full screen: of about 2,300 compounds, about 25 (1%) were called active.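 How the source made its calls: active means mean inhibition over three replicate wells above the hit threshold derived in the earlier primary screen (cut at about 45% in these data); inactive means the rest.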 The entries come from a sample that favours actives as a whole.
# Test system: Hepatitis C virus core protein (core106 dimerization)
# Experiment: blockers of core106 self-association – biochemical, TR-FRET, triplicate, confirmation (AID 2152);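 further: 0% = DMSO wells and 100% = unlabelled core106 competitor control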
# Conditions: TR-FRET GST-/Flag-core106 dimerization, HTRF; at 5 µM; stronger effect = higher value
# Method in brief: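 Test system: GST- and Flag-tagged HCV core106 peptides, dimerization via antibody TR-FRET | Medium: HEPES/KF buffer, pH 7.45 | Also added: Eu(K)-anti-GST plus XL665-anti-FLAG antibodies | Times: 4 h incubation, 22.5 °C | Signal: TR-FRET, excitation 340 nm, emission 671 and 617 nm | Evaluation: Percent inhibition from emission ratio | Replication: Triplicate wells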
row,Structure (SMILES),inhibition
1,O=C(O)C1Nc2c(O)cccc2C2C=CCC12 (stereo not drawn),53.8% (active)
2,CCCc1nc2sc3c(SCC(=O)NCc4ccco4)ncnc3c2c2c1CCC2,15.9% (inactive)
3,CNC(=O)COC(=O)c1cc(-c2ccco2)nc2ccccc12,12.2% (inactive)
4,COc1ccc(/C=C2\SC(=S)N(NC(=O)c3csc4c3CCCC4)C2=O)cc1,-8.8% (inactive)
5,CCc1ccc(-c2csc(NC(=O)C3=NN(c4ccccc4)C(=O)CC3)n2)cc1,-3.1% (inactive)
6,COc1ccccc1/C=c1\sc2nc(-c3ccco3)nn2c1=O,8.15% (inactive)
7,O=C(Nc1ccc(N2CCCC2)c(Cl)c1)c1cccc(-c2cc3ccccc3oc2=O)c1,-5.08% (inactive)
8,CCN(CC(=O)Nc1c(F)cccc1F)C(=O)/C=C/c1ccc2ccccc2n1,62.5% (active)
9,Cc1ccc2[nH]c(=O)c(CN(Cc3ccc4c(c3)OCO4)Cc3nnnn3Cc3ccco3)cc2c1,-2.73% (inactive)
10,O=C(COC(=O)c1ccccc1Oc1ccccc1)NCc1ccco1,-1.91% (inactive)
11,CCOc1ccc(C2C(C#N)=C(N)SC(N)=C2C#N)cc1OCC,31.4% (inactive)
12,O=C(Cn1cnc2sc(-c3ccccc3)cc2c1=O)NCc1ccco1,3.55% (inactive)
13,Cc1cc(C(=O)OCC(=O)c2cccc([N+](=O)[O-])c2)c2cccc(C)c2n1,13.6% (inactive)
14,NC(=O)c1ccsc1NC(=O)COC(=O)/C=C/c1ccc([N+](=O)[O-])cc1,7.73% (inactive)
15,O=C1CCCC2=C1C(c1cn(-c3ccccc3)nc1-c1cccs1)c1c([nH]c(=O)[nH]c1=O)N2 (stereo not drawn),0.06% (inactive)
16,COc1ccc(C2=NN(c3nc(-c4ccccc4)c(CC(=O)O)s3)C(c3ccco3)C2)cc1 (stereo not drawn),51.3% (active)
17,Cc1ccccc1N1C(S)=C(C#N)C(=O)NC1c1ccco1 (stereo not drawn),9.88% (inactive)
18,O=C(/C=C/c1ccc2ccccc2n1)N1CCN(c2ccccc2)CC1,-3.48% (inactive)
19,O=C(Nc1nnc(-c2ccccc2Cl)o1)c1nc2ccccc2s1,-8.09% (inactive)
20,Cc1ccc(NC(=O)CN2C(=O)N/C(=C/c3ccco3)C2=O)cc1,-4.53% (inactive)
21,C=C(NC(=O)C(=C)NC(=O)c1csc(C2=NC3c4csc(n4)C4NC(=O)c5csc(n5)C([C@@](C)(O)C(C)O)NC(=O)C5CSC(=N5)/C(=C\C)NC(=O)C(C(C)O)NC(=O)c5csc(n5)[C@]3(CC2)NC(=O)C(C)NC(=O)C(=C)NC(=O)C(C)NC(=O)C(C(C)CC)NC2C=Cc3c(C(C)O)cc(nc3C2O)C(=O)OC4C)n1)C(N)=O (stereo partly drawn),47.5% (active)
22,CCN(CC)c1ccc(/C=N/NC(=O)Cc2nnc(NC(=O)Nc3ccccc3)s2)cc1,-1.4% (inactive)
23,COc1ccc(/C=N\NS(=O)(=O)c2ccc(Cl)cc2)cc1COc1ccccc1[N+](=O)[O-],-7.14% (inactive)
24,O=C(N/N=C/c1ccc([N+](=O)[O-])o1)c1cn(-c2ccccc2)nc1-c1ccc(Cl)cc1,-1.11% (inactive)
25,CN(CC(=O)Nc1c(Cl)cccc1Cl)C(=O)c1cccc(-n2cccc2)c1,2.1% (inactive)
26,CC(=O)c1ccc(NC(=O)/C(=C\c2ccccc2)NC(=O)/C=C/c2ccccc2)cc1,-3.84% (inactive)
27,CSc1nc(N(C)CCO)c2sc3nc(-c4ccco4)c4c(c3c2n1)CCC4,-23.5% (inactive)

row,Structure (SMILES),inhibition
1,COc1ccc(C(=O)[C@H]2[C@H]3C(=O)N(c4ccc(C)cc4)C(=O)[C@H]3C3C=CC=NN32)cc1 (stereo partly drawn),2.52% (inactive)
2,Cc1cccc(N2CC(C(=O)Nc3nnc(SCc4ccccn4)s3)CC2=O)c1 (stereo not drawn),21.3% (inactive)
3,O=c1ccc2c(-c3ccccc3)c3ccc(O)cc3oc-2c1,-13.9% (inactive)
4,C=CCn1c(C)cc(C2=NNC(=Nc3ccc(C)cc3)SC2)c1C,-4.54% (inactive)
5,CCOc1cc(/C=N\NC(=O)c2ccc(NC(=O)C(C)(C)C)cc2)ccc1OC(=O)c1cccc(C)c1,-6.21% (inactive)
6,O=C(/C=C\c1ccc2c(c1)OCO2)Nc1c2c(nn1-c1ccc(Cl)cc1)CSC2,-1.47% (inactive)
7,CCOC(=O)c1nn(-c2ccccc2C)c2nc(-c3ccc(Cl)cc3)c(C#N)c(=O)n12,3.54% (inactive)
8,Cc1ccc2c(c1C)NC(C(=O)O)C1CC=CC21 (stereo not drawn),17.4% (inactive)
9,O=c1c2ccccc2nc2sc3ccccc3n12,-1% (inactive)
10,O=C(O)C/C(=C\c1cc(Cl)c2c(c1)OCO2)c1nc2ccccc2s1,4.02% (inactive)
11,Cc1ccc(C2C(C#N)=C(N)SC(N)=C2C#N)c(C)c1,58% (active)
12,Cc1ccc(OCC(=O)c2cc(C)c(C)cc2C)c([N+](=O)[O-])n1,-9.54% (inactive)
13,O=C(N/N=C/c1ccc(N2CCCCC2)o1)C(O)(c1ccccc1)c1ccccc1,-3.6% (inactive)
14,CC(=O)NS(=O)(=O)c1ccc(NC(=O)c2cc(-c3ccc(C)c(C)c3)nc3ccccc23)cc1,5.8% (inactive)
15,CC(C)(C)C(=O)COC(=O)c1c2c(nc3ccccc13)CCC2,-3.89% (inactive)
16,CCN(CC(=O)Nc1c(F)cccc1F)C(=O)c1cccc(-n2cccc2)c1,3.91% (inactive)
17,O=C(COC(=O)C1c2ccccc2Oc2ccccc21)Nc1ccc2c(c1)OCO2,-1.06% (inactive)
18,O=C1c2ccccc2C(Nc2ccc3c(c2)OCO3)N1Cc1ccc2c(c1)OCO2 (stereo not drawn),-1.13% (inactive)
19,CCOc1cc(/C=C2\C(=O)N(c3nc(-c4ccc(Br)cc4)cs3)N=C2c2ccccc2)ccc1O,58.1% (active)
20,O=C(Nc1ccc(Cl)c([N+](=O)[O-])c1)c1cnccn1,6.55% (inactive)
21,CN(C(=O)COC(=O)c1cc(-c2ccco2)nc2ccccc12)C1CCS(=O)(=O)C1 (stereo not drawn),49.6% (active)
22,COc1ccc(C(=O)N/N=C(\C)c2ccc3c(c2)C2C=CCC2C(c2ccccc2)N3)cc1 (stereo not drawn),1.09% (inactive)
23,O=C(NCc1ccco1)C(c1ccco1)N(C(=O)Cn1nnc2ccccc21)c1ccc2c(c1)CCC2 (stereo not drawn),6.56% (inactive)
24,O=C(OCC(=O)N1CCN(C(=O)c2ccco2)CC1)c1cc(-c2ccco2)nc2ccccc12,30.6% (inactive)
25,O=C(COC(=O)c1cccc(S(=O)(=O)N2CCc3ccccc3C2)c1)NCc1ccco1,2.63% (inactive)
26,C=CCn1c(C)cc(C(=O)COC(=O)c2ccc3c(c2)NC(=O)CS3)c1C,-0.86% (inactive)
